Screening results from PubChem.
ABCB6 inh 2: ABCB6 transporter inhibitors, primary screen, K562-ABCB6 cells, flow cytometry, MLPCN library; AID 602162, 2011; ATP-binding cassette sub-family B member 6 (Homo sapiens), Q9NP58; actives 0.19% (n = 360,000); fluorescence ratio to DMSO, % at 10 µM; K562-ABCB6 porphyrin accumulation, 1 h; stronger effect = lower value;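 active = fluorescence ratio to DMSO below 75%, the collection mean minus 3 SD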;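 also: signal is porphyrin accumulated inside mitochondria; 100% equals median channel fluorescence of DMSO control wells; lower ratio means ABCB6 inhibition with less porphyrin fluorescence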
Target sequence (Q9NP58 whole entry, looked up): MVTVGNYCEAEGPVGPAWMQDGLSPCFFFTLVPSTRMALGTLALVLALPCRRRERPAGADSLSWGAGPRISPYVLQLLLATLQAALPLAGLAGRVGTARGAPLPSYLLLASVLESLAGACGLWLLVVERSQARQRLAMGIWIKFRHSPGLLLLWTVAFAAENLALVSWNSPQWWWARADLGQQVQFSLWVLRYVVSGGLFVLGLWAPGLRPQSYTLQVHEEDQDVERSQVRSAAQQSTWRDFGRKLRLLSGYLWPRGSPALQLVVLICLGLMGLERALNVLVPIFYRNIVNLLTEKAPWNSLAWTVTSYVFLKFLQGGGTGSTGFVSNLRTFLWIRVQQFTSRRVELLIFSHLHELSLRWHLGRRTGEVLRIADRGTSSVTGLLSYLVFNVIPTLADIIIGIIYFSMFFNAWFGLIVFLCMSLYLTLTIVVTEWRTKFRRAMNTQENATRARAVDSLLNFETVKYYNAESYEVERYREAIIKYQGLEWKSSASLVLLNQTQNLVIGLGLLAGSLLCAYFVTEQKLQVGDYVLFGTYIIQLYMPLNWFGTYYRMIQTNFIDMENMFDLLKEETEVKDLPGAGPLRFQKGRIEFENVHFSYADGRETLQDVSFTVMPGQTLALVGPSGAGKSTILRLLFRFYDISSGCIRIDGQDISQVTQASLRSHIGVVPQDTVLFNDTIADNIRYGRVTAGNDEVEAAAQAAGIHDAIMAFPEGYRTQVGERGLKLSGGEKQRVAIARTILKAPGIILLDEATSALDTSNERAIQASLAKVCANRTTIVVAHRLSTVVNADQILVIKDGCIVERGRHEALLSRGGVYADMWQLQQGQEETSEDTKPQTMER
CHT inh: inhibitors of human choline transporter CHT; actives 0.86% (n = 310,000); B-score at 10 µM; AID 488975, 2010; High affinity choline transporter 1 (Homo sapiens), Q9GZV3; CHT-expressing cells, membrane potential dye, choline response; stronger effect = lower value;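 active = B-score over 3 SD under the library average, and starting fluorescence ratio not unusually high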;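 also: choline stimulus applied at its EC90 after an EC20 pre-addition; B-score computed on integrated fluorescence ratio after choline addition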
TNAP inh hiacc: human TNAP enzyme inhibitors, primary screen, biochemical, luminescent, high phosphate acceptor level, uHTS; actives 0.03% (n = 200,000); inhibition, % at 20 µM; purified TNAP, CDP-star luminescence, 1 M DEA;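 active = over 50% inhibition of tissue-nonspecific alkaline phosphatase at 20 µM in the single-dose screen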;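 also: plate controls were DMSO wells for no effect and EDTA-quenched wells as full inhibition for full effect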
TNAP act hiacc: TNAP activators at high phosphate acceptor level, primary screen, biochemical, luminescence, uHTS; Alkaline phosphatase, tissue-nonspecific isozyme (Homo sapiens), P05186; purified TNAP, CDP-star luminescence, 1 M DEA, 30 min; stronger effect = higher value; 0 = EDTA background, 1 = DMSO-only activity; activation factor at 20 µM; 200,000 tested, under 10 active; AID 1136, 2008;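 active = activation factor at least 2 at 20 µM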
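Test system – human TNAP · Doses – 20 µM single point · Incubation – 30 min, room temperature · Signal – luminescent substrate turnover signal · Read-out basis – activation factor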
CHT PAM: CHT positive allosteric modulators, primary screen, cell-based, membrane potential dye, choline EC20 | B-score at 10 µM | actives 0.49% (n = 310,000) | AID 488977, 2010 | CHT-expressing cells; stronger effect = higher value; LV-AA mutant CHT in HEK293 cells;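 active = initial fluorescence not abnormally high and integrated response B-score, plate-corrected, over 3 SD above library mean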
TNAP inh no acc: human TNAP enzyme inhibitors, primary screen, biochemical, luminescent, no phosphate acceptor, uHTS. Alkaline phosphatase, tissue-nonspecific isozyme (Homo sapiens), P05186. purified TNAP, CDP-star luminescence, 30 min. inhibition, % at 20 µM. actives 0.26% (n = 200,000);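 active = tissue-nonspecific alkaline phosphatase inhibition above about 50% at 20 µM in the single-dose screen, limit read from the data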;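 also: 0% = DMSO negative control and 100% = EDTA positive control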
CHT activ conf: CHT activators, confirmation, cell-based, membrane potential dye, duplicate | activation, % at 10 µM | actives 91% (n = 2,500) | shares compounds with CHT PAM | AID 504833, 2011 | CHT-expressing cells, membrane potential dye fluorescence (FDSS); % of choline EC20–EC90 response window; HEK293 expressing CHT LV-AA mutant; choline added at its EC20;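 active = primary screen active, with duplicate mean activation above negative control mean plus 3 SD, cut at about 11% in these data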
HEK293 MP dye: membrane potential response in parental HEK293 cells, counter-screen for CHT activator project, cell-based, membrane potential dye. actives 62% (n = 2,500). shares compounds with CHT PAM. membrane potential dye fluorescence (FDSS); measured after EC20 choline addition. ratio readout change at 10 µM, hits read low;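 active = duplicate-averaged ratio beyond 3 SD from buffer wells, up or down, though filed actives are nearly all decreases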
Starred values were filed as active, the others as inactive; i = inactive; · = not tested or not shown. Most compounds without a hit are left out; they make up all but 1.4% or so of the library.

SMILES | ABCB6 inh 2 | CHT inh | TNAP inh hiacc | TNAP act hiacc | CHT PAM | TNAP inh no acc | CHT activ conf | HEK293 MP dye
O=C1c2ccccc2N2C(=O)c3ccccc3C2N1Cc1ccccc1 (configuration not stated) | 99 | i | · | · | i | · | 26* | i
CCOC(=O)CNC(=O)c1cn(CC(C)C)c(=O)c2cc(OC)c(OC)cc12 | 93 | i | -4 | 1 | i | -5 | · | ·
O=c1oc2ccccc2c(N2CCC(c3ccccc3)CC2)c1[N+](=O)[O-] | 100 | i | 4 | 1 | i | -9 | 5 | i
CCCCNC(=O)CCC(=O)Nc1ccc2nc(N3CCC(C)CC3)cc(C)c2c1 | 101 | i | 1 | 1 | i | 6 | 38* | -35*
Cc1ccccc1CN1CCN(c2nc3ccccc3s2)CC1 | 92 | i | · | · | i | · | · | ·
COc1ccc(CC(=O)NCCS(=O)(=O)N2CCN(c3ccccc3OC)CC2)cc1 | 102 | i | · | · | i | · | · | ·
Cc1cc(OCC(=O)NCCCn2ccnc2)c2c(C)cc(=O)oc2c1 | 100 | i | · | · | 7.1* | · | 65* | -56*
CN(C)CC(CCCCC(CN(C)C)C(=O)c1ccccc1)C(=O)c1ccccc1 (configuration not stated) | 99 | i | · | · | 8.4* | · | 29* | i
Cc1csc(SCC(=O)Nc2cc([N+](=O)[O-])ccc2F)n1 | 97 | · | · | · | · | · | · | ·
CCOC(=O)N1CCN(Cc2cc(=O)oc3cc4c(cc23)CCC4)CC1 | 109 | i | 1 | 1 | i | -6 | · | ·
COC(=O)C1C(c2ccc(OC)cc2)C(C(=O)OC)S(=O)(=O)C(CCN2CCCCC2)S1(=O)=O (configuration not stated) | 100 | i | 0 | 1 | i | -24 | · | ·
CCC(C)c1ccc(S(=O)(=O)N2CCN(C(=O)CN3C(=O)NC(C)(C4CC4)C3=O)CC2)cc1 (configuration not stated) | 96 | · | · | · | · | · | · | ·
COc1ccc(-n2cc(CNCCCN3CCCC3=O)c(-c3ccccc3Cl)n2)cc1 | 103 | i | -2 | 1 | 6.3* | -3 | 19* | i
COc1ccc2c(=O)cc(-c3cccnc3)oc2c1OC | 98 | i | · | · | 7.6* | · | 79* | -72*
CCn1c2ccccc2c2nn(C)c(=N)nc21 | 92 | i | -3 | 1 | 7.2* | -7 | 66* | -70*
Cc1cc(NC(=O)c2cnn3cccnc23)no1 | 104 | i | -3 | 1 | 7.7* | -5 | 63* | -54*
Cn1c(-c2ccc3ccccc3n2)nc2cnccc21 | 95 | i | -2 | 1 | i | -9 | 45* | -40*
CCCCOc1cccc(C(=O)Nc2ccccc2N2CCCC2)c1 | 101 | i | · | · | i | · | · | ·
C=CCn1c(SCc2c(C)noc2C)nc2ccccc2c1=O | 102 | i | 0 | 1 | 6.6* | -10 | 27* | i
Cc1noc(C)c1CSc1nc2ccccc2c(=O)n1-c1ccc(F)cc1F | 99 | i | 4 | 1 | 11* | -1 | 10 | i
Cc1cc[n+](CCC(=O)O)c2ccccc12 | 103 | i | 1 | 1 | i | -7 | · | ·
